# In ChEMBL document CHEMBL1151697, “Synthesis and structure-activity relationships for biphenyl H3 receptor antagonists with moderate anti-cholinesterase activity” (Bioorg Med Chem, 2008):
# Activity calls are given as the source filed them. No cut-off for these calls is given here.
# Tests used:
# Histamine H3 receptor [1] = molecular target: T1, Histamine H3 receptor (Homo sapiens, UniProt Q9Y5N1); assay: Antagonist activity at human histamine H3 receptor expressed in SK-N-MC cells by CRE-mediated beta-galactosidase reporter gene assay administered 10 mins before (R)-alpha-methylhistamine challenge after 6 hrs; format: functional, cell-based
# How it was run: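 SK-N-MC cells stably carrying human H3 and a β-galactosidase reporter. Compound added to medium, forskolin 5 min later, then (R)-α-methylhistamine 10 min after compound; 6 h at 37 °C. Cells lysed in phosphate assay buffer (pH 8) with 0.5% Triton and 40 mM β-mercaptoethanol; β-galactosidase read at 570 nm. Means of 4–6 experiments.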
# Histamine H2 receptor = Histamine H2 receptor (Cavia porcellus, UniProt P47747); assay: (§1) Antagonist activity at histamine H2 receptor in guinea pig atrium assessed as changes in rate of spontaneous beat; format: functional, tissue-based, Cardiac atrium
# How it was run: (§2)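 Guinea-pig atria (H2) in Ringer–Locke at 31 °C (mM: NaCl 154.0, KCl 5.6, CaCl2 1.08, NaHCO3 5.95, glucose 11.1), gassed 95% O2–5% CO2. Spontaneous beating rate recorded by cardiotachograph. Cumulative dimaprit curves (0.1–100 µM) run without and with compound up to 10 µM. Affinity given as pKB by Furchgott, or as pD2′ by Van Rossum if non-surmountable.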
# [2] = molecular target: Histamine H1 receptor (Cavia porcellus) (UniProt P31389); assay: Antagonist activity at histamine H1 receptor in guinea pig terminal ileum; format: functional, tissue-based
# How it was run: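 Guinea-pig (250–350 g) terminal ileum (H1) suspended isometrically in Krebs–Henseleit at 37 °C, aerated 95% O2–5% CO2. Cumulative histamine curves (1 nM to 1 µM) run without and with compound up to 10 µM. pKB (apparent pA2) from Furchgott's equation; pD2′ from Van Rossum's equation when antagonism was non-surmountable.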
# [3] = molecular target: Histamine H3 receptor (Cavia porcellus) (UniProt Q9JI35); assay: Antagonist activity at histamine H3 receptor in electrically-stimulated guinea pig ileum assessed as inhibition of (R)-alpha-methylhistamine-induced twitch contraction in presence of 1 uM mepyramine; format: functional, tissue-based
# How it was run: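 Guinea-pig ileum, electrically stimulated (0.1 Hz, 1 ms, submaximal voltage). Twitch inhibition by cumulative (R)-α-methylhistamine (1 nM to 1 µM) with 1 µM mepyramine present. Compounds tested at 1 nM to 30 µM. Potency as pKB from Furchgott's equation, or as pD2′ (Van Rossum) for non-surmountable antagonism.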
# Histamine H3 receptor [4] = molecular target: Histamine H3 receptor (Rattus norvegicus, UniProt Q9QYN8); assay: Displacement of [3H]RAMHA from histamine H3 receptor in Wistar rat brain membrane; format: cell membranes
# How it was run: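 Membranes from male Wistar rat brain (150–200 g) incubated 45 min with 0.5 nM [3H]RAMHA and compound (0.03 nM to 10 µM) in 50 mM Tris–HCl pH 7.4, 50 mM NaCl, 0.5 mM EDTA. Vacuum filtration, two ice-cold buffer rinses. Nonspecific binding set with 10 µM thioperamide. pKi by Cheng–Prusoff.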
# SK-N-MC [5] = assay: Cytotoxicity against human SK-N-MC cells at 1 uM after 6 hrs by MTT test; format: functional, cell-based
# How it was run: (§3)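 MTT viability test: SK-N-MC cells held 6 h with compound (1–10 µM) or vehicle. MTT (5 mg/ml stock) added for 3 h, cells washed in PBS, formazan dissolved in 0.1 N HCl in isopropanol, absorbance read at 570 nm. Viability given relative to control.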
# Histamine H3 receptor [6] = molecular target: T1, Histamine H3 receptor; assay: Displacement of [3H]RAMHA from human histamine H3 receptor expressed in SK-N-MC cells; format: cell-based
# How it was run: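 SK-N-MC membranes bearing human H3 incubated 60 min at room temperature with 0.5 nM [3H]-(R)-α-methylhistamine and competitor (0.01 nM to 10 µM). Rapid filtration, two washes in ice-cold 50 mM Tris–HCl/5 mM EDTA. Nonspecific binding with 10 µM histamine. pKi via Cheng–Prusoff; means of 4–6 experiments.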
# SK-N-MC [7] = assay: Cytotoxicity against human SK-N-MC cells at 10 uM after 6 hrs by MTT test; format: functional, cell-based; how it was run: as §3
# [8] = molecular target: Histamine H2 receptor (Cavia porcellus) (UniProt P47747); assay: as §1; format: functional, tissue-based; conditions: Cardiac atrium; how it was run: as §2
# [9] = molecular target: T2, Acetylcholinesterase (Rattus norvegicus) (UniProt P37136); assay: Inhibition of acetylcholinesterase in Wistar rat brain homogenate at upto 10 uM by Ellman's method; format: tissue-based
# T2 sequence (whole entry): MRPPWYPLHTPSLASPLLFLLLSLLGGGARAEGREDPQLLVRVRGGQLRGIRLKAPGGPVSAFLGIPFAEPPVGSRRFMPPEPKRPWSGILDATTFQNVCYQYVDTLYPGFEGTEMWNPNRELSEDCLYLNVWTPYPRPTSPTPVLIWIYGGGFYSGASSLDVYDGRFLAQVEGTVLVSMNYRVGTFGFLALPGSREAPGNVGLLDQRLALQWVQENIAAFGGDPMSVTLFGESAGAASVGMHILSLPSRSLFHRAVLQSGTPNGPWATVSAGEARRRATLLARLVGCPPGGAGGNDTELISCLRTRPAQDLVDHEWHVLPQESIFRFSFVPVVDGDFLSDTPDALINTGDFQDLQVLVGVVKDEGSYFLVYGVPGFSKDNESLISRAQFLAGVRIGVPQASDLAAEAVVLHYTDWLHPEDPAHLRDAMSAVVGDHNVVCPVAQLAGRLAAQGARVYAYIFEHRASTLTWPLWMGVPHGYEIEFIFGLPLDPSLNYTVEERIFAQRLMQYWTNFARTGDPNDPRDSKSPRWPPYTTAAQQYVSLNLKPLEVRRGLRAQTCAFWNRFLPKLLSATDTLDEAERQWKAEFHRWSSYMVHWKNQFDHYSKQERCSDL
# Histamine H4 receptor = Histamine H4 receptor (Homo sapiens, UniProt Q9H3N8); assay: Displacement of [3H]histamine from human histamine H4 receptor expressed in SK-N-MC cells at upto 10 uM
# T1 sequence (Q9Y5N1 whole entry): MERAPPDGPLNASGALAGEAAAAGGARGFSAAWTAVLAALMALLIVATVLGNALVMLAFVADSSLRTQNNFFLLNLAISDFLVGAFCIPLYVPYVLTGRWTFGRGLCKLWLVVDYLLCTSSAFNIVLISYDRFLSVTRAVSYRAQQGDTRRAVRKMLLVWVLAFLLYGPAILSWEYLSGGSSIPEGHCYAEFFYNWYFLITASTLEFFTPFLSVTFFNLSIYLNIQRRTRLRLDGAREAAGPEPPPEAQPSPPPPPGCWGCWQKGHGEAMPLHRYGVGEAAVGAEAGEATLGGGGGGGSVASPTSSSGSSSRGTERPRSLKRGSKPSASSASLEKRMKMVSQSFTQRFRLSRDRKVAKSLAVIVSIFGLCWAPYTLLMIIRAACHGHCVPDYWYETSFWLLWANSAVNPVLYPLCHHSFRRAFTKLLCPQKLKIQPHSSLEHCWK
# Chain of Histamine H1 receptor (Cavia porcellus) (P31389 whole entry): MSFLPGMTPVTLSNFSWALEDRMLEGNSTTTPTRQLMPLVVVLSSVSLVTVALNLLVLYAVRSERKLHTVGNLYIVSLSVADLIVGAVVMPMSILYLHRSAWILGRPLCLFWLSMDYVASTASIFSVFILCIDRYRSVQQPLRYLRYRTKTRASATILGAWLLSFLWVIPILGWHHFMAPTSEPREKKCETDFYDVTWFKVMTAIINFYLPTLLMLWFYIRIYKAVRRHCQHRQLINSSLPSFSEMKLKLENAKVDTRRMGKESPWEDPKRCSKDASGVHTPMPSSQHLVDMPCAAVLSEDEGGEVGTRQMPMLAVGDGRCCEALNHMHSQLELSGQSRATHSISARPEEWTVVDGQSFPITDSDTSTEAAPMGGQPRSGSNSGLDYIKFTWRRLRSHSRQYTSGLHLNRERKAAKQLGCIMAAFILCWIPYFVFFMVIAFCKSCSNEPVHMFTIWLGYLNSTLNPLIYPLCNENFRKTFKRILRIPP
# Chain of Histamine H3 receptor (Cavia porcellus) (Q9JI35 whole entry): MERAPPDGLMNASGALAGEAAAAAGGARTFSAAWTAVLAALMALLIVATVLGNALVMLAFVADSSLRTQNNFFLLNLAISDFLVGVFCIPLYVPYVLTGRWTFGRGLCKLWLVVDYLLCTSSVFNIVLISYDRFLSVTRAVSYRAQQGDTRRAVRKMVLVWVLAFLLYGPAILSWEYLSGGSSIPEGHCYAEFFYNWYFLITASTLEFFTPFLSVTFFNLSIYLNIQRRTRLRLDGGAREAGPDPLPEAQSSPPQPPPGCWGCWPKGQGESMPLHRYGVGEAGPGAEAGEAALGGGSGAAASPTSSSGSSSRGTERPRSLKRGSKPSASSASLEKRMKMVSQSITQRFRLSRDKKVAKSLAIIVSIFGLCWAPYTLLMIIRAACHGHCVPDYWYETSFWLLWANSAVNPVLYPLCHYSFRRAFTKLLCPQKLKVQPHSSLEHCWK
# Chain of Histamine H2 receptor (Cavia porcellus) (P47747 whole entry): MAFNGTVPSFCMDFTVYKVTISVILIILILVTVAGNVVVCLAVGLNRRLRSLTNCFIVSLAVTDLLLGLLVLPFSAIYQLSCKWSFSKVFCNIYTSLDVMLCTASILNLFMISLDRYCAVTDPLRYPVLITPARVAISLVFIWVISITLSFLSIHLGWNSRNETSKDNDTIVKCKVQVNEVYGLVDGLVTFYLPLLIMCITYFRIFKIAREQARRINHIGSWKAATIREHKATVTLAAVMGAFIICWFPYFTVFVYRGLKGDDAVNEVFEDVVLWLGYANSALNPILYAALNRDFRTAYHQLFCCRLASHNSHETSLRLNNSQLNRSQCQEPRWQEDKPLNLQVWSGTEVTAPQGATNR
# Chain of Histamine H2 receptor (P47747 whole entry): as above
# Chain of Histamine H3 receptor (Rattus norvegicus, UniProt Q9QYN8) (Q9QYN8 whole entry): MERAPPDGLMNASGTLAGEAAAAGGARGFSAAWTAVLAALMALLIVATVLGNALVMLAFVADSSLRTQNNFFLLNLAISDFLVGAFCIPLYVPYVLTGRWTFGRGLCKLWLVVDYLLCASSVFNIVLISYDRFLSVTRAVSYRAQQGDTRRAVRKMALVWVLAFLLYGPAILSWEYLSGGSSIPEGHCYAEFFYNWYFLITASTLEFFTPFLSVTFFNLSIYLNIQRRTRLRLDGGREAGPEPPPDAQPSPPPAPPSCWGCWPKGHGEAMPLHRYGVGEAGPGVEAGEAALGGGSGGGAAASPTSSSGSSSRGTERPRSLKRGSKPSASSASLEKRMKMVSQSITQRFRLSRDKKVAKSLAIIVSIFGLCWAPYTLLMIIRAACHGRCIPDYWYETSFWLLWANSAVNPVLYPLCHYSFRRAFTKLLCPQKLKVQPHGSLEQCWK
EC50 (Histamine H2 receptor) [nM],Ki (Histamine H3 receptor [4]) [nM],Ki (Histamine H3 receptor [6]) [nM],Compound,pKb (Histamine H3 receptor [1]),pKb [2],pKb [3],Activity (SK-N-MC [5]),Activity (SK-N-MC [7]),pKb [8],Activity [9],Activity (Histamine H4 receptor)
3390,3.16,9.33,CCCN(CCC)Cc1ccc(-c2ccc(CN(CCC)CCC)cc2)cc1,7.8,5.54,8.78,Not toxic,Not toxic,–,–,–
–,–,–,c1cc(-c2ccc(CCN3CCCCC3)cc2)ccc1CCN1CCCCC1,8.5,5.32,8.43,Not toxic,Not toxic,6.38,inactive,inactive
